The values that follow come from PubChem BioAssay AID463141 (The Scripps Research Institute Molecular Screening Center, 2010).

Molecules are shown by their SMILES. The whole screen tested about 330,000 compounds, of which about 350 (0.11%) were called active. Many of the other results were omitted from the sample, so actives are more common in it than they were. A number with no mark means an inactive call.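 Rule for the calls: active = activation above the mean of all tested compounds plus 3 SD (cut at about 21% in these data); inactive = the rest.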

The target of this assay is Caspase-3 (Homo sapiens) (UniProt P42574). The assay is described as follows: activators of human procaspase-3 D3A mutant, primary screen, biochemical, absorbance, PC-3 D3A mutant, single concentration (AID 463141).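 Note: 0% = DMSO alone and 100% = DMSO wells spiked with extra 5 µM PC-3 D3A.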 The settings on record: recombinant procaspase-3 D3A, Ac-DEVD-pNA absorbance 405 nm; at 8.5 µM; active compounds read high. The essentials: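 Technique: 405 nm absorbance of p-nitroaniline, reads at 0 and 120 min; Test system: Procaspase-3 D3A mutant; Incubation: 1 h enzyme-compound preincubation, then 2 h substrate reaction, 25 °C; Repeats: singlicate, each compound tested once; Benchmarks: low control DMSO wells, high control DMSO plus 5 µM PC-3 D3A.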
Chain of Caspase-3 (Homo sapiens) (P42574 whole entry D9A/D28A/D175A): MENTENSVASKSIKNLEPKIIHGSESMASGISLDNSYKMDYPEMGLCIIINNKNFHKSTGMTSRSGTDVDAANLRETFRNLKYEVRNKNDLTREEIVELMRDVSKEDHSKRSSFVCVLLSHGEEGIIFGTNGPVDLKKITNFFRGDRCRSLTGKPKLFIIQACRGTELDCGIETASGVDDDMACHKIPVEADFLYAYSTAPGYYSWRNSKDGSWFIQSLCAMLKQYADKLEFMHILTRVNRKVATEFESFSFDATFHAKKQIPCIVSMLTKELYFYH
As for `CC1=C(C(=O)OC(C)(C)C)C(c2ccc(Br)cc2)NC(=O)N1CCCC(=O)O` (stereo not given), the activation is 1.2%.

Regarding `CC1CCN(C(=S)NC2CC3CCC2C3)CC1` (stereo not given), the activation was -7.41%.

For `O=C(NCc1cccnc1)Nc1cccc(NC(=O)NCc2cccnc2)c1F`, the activation is 2.89%.

Regarding `O=C(Nc1cccc2ccccc12)c1onc2c1CCCC2`, the activation is 2.73%.

Take `CCOC(=O)CNC(=O)CSc1ccc2nnc(-c3cccnc3)n2n1`: the activation is 0.59%.

Regarding `CC(OC(=O)c1ccc2noc(-c3ccccc3)c2c1)C(N)=O` (stereo not given), the activation was -2.76%.

For `C[C@@H]1CN([C@H](C)CO)C(=O)c2cc(NC(=O)NC3CCCCC3)ccc2O[C@H]1CN(C)S(C)(=O)=O`, the activation was -10.4%.

As to `O=S(=O)(O)Oc1c[nH]c2ccccc12`, the activation is 4.41%.

As to `COCCNC(=S)Nc1cc(S(=O)(=O)N2CCOCC2)ccc1N1CCCCC1`, the activation is -18.3%.

Turning to `COCCn1c(SCC(=O)Nc2nc(C)cs2)nnc1C(C)C`, the activation is 2.76%.

As to `Cc1ccc(NC(=O)Nc2cc(-c3ccccc3)nn2C)cc1Cl`, the activation was -13.2%.

Turning to `CCCc1cc(=O)[nH]c(SCC(=O)Nc2ccc(C(=O)Nc3ccccc3OC)cc2)n1`, the activation was 0.24%.

On to `CCOc1ccc2nc(NCCNC(=O)C(C)(C)C)c(C)cc2c1`, for which the activation was -11.1%.

Regarding `COc1ccccc1/C=C/C=N/n1c(-c2ccc(Cl)cc2Cl)n[nH]c1=S`, the activation was -14.5%.

For `Fc1ccc(N2N=C(c3cccs3)CC2c2ccco2)c(F)c1` (stereo not given), the activation is 40% (active).

For `COC(=O)c1nc2n(n1)C(c1ccc([N+](=O)[O-])cc1)C(C(=O)Nc1ccc(Cl)cc1)=C(C)N2` (stereo not given), the activation was 3.68%.

Turning to `O=C(COC(=O)C1CC2CCCC(C1)C2=O)NC(=O)c1ccccc1` (stereo not given), the activation is -4.78%.

For the compound `COC(=O)Cc1c(C)c2ccc(OCC(=O)NCc3ccc4c(c3)OCO4)cc2oc1=O`, the activation was 0.37%.

As for `Cc1ccc(C(=O)CN2C(=O)NC3(CCc4ccccc43)C2=O)c(C)c1` (stereo not given), the activation was 6%.

Take `NC(=O)C1CC=CCC1C(=O)OCC(Cl)=C(Cl)Cl` (stereo not given): the activation was -0.01%.

For the compound `COc1ccc(C)cc1NC(=O)NCc1ccccn1`, the activation is -10.4%.

Take `Cc1cccc(NC(=O)c2cccc(C(=O)Nc3cccc(C)c3C)n2)c1C`: the activation was -5.05%.

Take `O=C(CN1CCC(O)(c2cccc(C(F)(F)F)c2)CC1)NCCc1ccccc1`: the activation was 2.72%.

On to `N#Cc1c(NCCO)ccc([N+](=O)[O-])c1NCCO`, for which the activation was 3.1%.

On to `O=C(NC1(C(F)(F)F)N=C2SCCN2C1=O)c1ccco1` (stereo not given), for which the activation is 1.41%.

As for `COC(=O)C(C(=O)Nc1cccc(Cl)c1C)C1CCCC1` (stereo not given), the activation is 1.15%.

In the case of `O=C(NCc1cccs1)C(=O)NCC1OCCCN1S(=O)(=O)c1ccc(F)cc1` (stereo not given), the activation is 1.51%.

With `O=S(=O)(N/N=C\c1cccn1-c1ccccc1)c1ccc2ccccc2c1`, the activation is 0.8%.

For the compound `C=CCNC(=O)C1CC2c3ccccc3C1c1ccccc12` (stereo not given), the activation is 5.82%.

In the case of `O=P(c1cccs1)(c1cccs1)c1cccs1`, the activation was -8.39%.

Take `COc1ccccc1C(=O)N1CCN=C1SCc1cccnc1`: the activation was -6.62%.

In the case of `O=C(CC(NC(=O)c1ccccc1)c1ccccc1)Nc1ccc(F)c(F)c1` (stereo not given), the activation was 5.87%.

`Cc1nnc(SCC(=O)Nc2ncc3c(n2)CC(C)(C)CC3=O)s1`: the activation is -5.45%.

For the compound `COc1ccc(-c2onc3ccc(C(C)=O)cc23)cc1`, the activation is 103% (active).

For `Cc1ccc(N(C(=O)C(F)(F)F)C(C(=O)NC2CCCCC2)c2ccncc2)cc1C` (stereo not given), the activation was -2.69%.

In the case of `CCCN1CCN(C(=O)CCCNC(=O)c2ccc(Cl)cc2)CC1`, the activation is -2.14%.

Take `CN(C)c1ccc(C=NCCc2ccc(S(N)(=O)=O)cc2)cc1`: the activation was 8.03%.

With `CCn1c(SCC(=O)NC2=NCCS2)nnc1C(C)NC(=O)c1ccccc1F` (stereo not given), the activation was 2.41%.

For `COC(=O)[C@]1(S(=O)(=O)c2ccccc2)C[C@@H]2ON=C(c3ccc(OC)cc3)[C@@H]2C1`, the activation is -6.69%.

For the compound `CCC(=O)Nc1c(C)n[nH]c1C`, the activation was -3.68%.

Regarding `CCCC(=O)Nc1nc2ccc(NC(=O)c3c(F)c(F)c(OC)c(F)c3F)cc2s1`, the activation is 8.06%.

`O=C(CSCc1ccccc1Cl)NNC(=O)c1ccccc1`: the activation is -5.37%.

On to `CCN(c1ccc2c(c1)OCO2)S(=O)(=O)c1cc(Br)cc2c1N(C(=O)C1CC1)CC2`, for which the activation was 5.06%.

`COc1ccccc1N1CCN(C(=O)c2ccc(NC3=NC4CS(=O)(=O)CC4S3)cc2)CC1` (stereo not given): the activation was -12%.

Turning to `CC(C)C[C@H](NC(=O)C1CC(=O)N(c2ccc3c(c2)OCCO3)C1)C(=O)NC1CCCC1` (stereo not given in full), the activation is 0.18%.

With `CCN1CCN(C(=O)C2(NC(=O)Nc3cccc(F)c3)CCCCC2)CC1`, the activation is -1.86%.

With `O=C(NCC(=O)N(c1ccccc1)C(C(=O)NCC1CCCO1)c1ccccc1)c1cccs1` (stereo not given), the activation is -3.61%.

As for `CCOC(=O)CCC(=O)OCC(=O)NC(C)C1CC2CCC1C2` (stereo not given), the activation is 2.01%.

Turning to `COc1ccc2[nH]c3c(c2c1)CCN1C(=O)C(CC(=O)NCCc2ccccn2)C[C@H](C(=O)N2CCOCC2)[C@@]31C` (stereo not given in full), the activation was 0.02%.

For `COc1cc(N=Cc2c(O)c3ccccc3oc2=O)c(OC)cc1Cl`, the activation is 3.99%.

Regarding `COC(=O)c1cnc(Nc2cc(C)ccc2OC)c2ccccc12`, the activation was 35.2% (active).

For `COc1ccccc1C1C(C#N)=C(N)Oc2c1c(-c1ccccc1)nn2-c1ccccc1` (stereo not given), the activation is 3.18%.

In the case of `COc1ccc(CCNC(=O)COC(=O)c2cc(=O)c3ccccc3o2)cc1`, the activation is -1.38%.

As for `CSc1nsc(SC)c1NC(=O)OC1CCCCC1`, the activation was -22.8%.

For `COc1ccc(S(=O)(=O)Nc2ccccc2C(=O)N2CCCC2)cc1C`, the activation is 9.9%.
